Laboratory results from PMC9037807 (RSC Advances, 2021).
Several values for one entry are separate records, joined by “and”; a condition that tells them apart may be missing. Equal entries are not always repeated.

Experiments:
[1] = target: T1, ovine COX-2 (Ovis aries, UniProt P79208); assay: In vitro cyclooxygenase; assay type: biochemical; conditions: for Selectivity index (SI): COX-1 IC50/COX-2 IC50
T1 sequence (P79208 17-603): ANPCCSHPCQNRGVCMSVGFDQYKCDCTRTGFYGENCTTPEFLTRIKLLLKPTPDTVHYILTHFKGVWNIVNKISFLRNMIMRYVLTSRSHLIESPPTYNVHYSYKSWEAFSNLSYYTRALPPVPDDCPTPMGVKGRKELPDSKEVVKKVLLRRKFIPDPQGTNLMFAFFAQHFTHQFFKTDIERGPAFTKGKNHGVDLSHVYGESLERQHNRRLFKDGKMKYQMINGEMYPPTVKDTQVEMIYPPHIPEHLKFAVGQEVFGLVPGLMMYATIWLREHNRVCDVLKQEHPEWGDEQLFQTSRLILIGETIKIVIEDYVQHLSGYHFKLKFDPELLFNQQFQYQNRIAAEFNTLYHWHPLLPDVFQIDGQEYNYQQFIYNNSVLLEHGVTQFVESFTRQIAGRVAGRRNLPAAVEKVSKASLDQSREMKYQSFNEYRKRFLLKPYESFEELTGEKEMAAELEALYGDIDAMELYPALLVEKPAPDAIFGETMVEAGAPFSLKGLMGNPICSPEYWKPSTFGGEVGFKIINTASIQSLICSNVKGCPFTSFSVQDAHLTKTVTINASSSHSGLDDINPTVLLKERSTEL

[2] = system: rat stomach; assay: Ulcerogenic liability; assay type: in vivo; conditions: rats sacrificed 4 h after drug administration
[3] = target: T2, ovine COX-1 (Ovis aries, UniProt P05979); assay: In vitro cyclooxygenase; assay type: biochemical
T2 sequence (P05979 25-600): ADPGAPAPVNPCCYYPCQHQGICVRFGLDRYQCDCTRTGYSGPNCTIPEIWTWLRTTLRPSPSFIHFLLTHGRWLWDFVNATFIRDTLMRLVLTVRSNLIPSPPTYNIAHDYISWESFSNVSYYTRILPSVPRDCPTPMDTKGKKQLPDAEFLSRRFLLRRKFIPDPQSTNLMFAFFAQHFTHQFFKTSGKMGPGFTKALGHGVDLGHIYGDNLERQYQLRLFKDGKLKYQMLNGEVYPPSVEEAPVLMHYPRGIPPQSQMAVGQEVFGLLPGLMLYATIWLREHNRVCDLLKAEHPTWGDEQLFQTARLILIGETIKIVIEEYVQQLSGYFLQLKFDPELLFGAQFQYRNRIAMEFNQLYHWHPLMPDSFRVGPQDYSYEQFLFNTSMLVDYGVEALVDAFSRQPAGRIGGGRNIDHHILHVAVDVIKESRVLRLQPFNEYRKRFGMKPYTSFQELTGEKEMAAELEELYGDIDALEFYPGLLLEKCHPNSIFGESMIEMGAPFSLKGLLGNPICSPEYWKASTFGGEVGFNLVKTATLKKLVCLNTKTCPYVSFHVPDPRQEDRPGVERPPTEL

[4] = system: carrageenan-induced rat paw edema; assay: Carrageenan-induced rat paw edema model; assay type: in vivo; conditions: 10 mg kg−1 po, n = 4; for Edema inhibition %, 1 h / Edema thickness ± SEM, 1 h: 1 h after carrageenan injection; for Edema inhibition %, 3 h / Edema thickness ± SEM, 3 h: 3 h after carrageenan injection; for Edema inhibition %, 6 h / Edema thickness ± SEM, 6 h: 6 h after carrageenan injection
In short: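 Rats were dosed orally with test compound (10 mg kg−1) in 5% aqueous DMSO (v/v). […] Thirty minutes after dosing, 0.02 ml of 1% carrageenan was injected sub-plantar. Paw thickness was measured 1, 3 and 6 h after injection, and edema inhibition % was calculated from paw thickness.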

[5] = system: rat's stomach; assay: Histo-pathological study of glandular and non-glandular stomach; assay type: in vivo; conditions: text description

Row | Compound | IC50 [1] [µM] | Selectivity index (SI) [1] | Ulcer index, mean [2] [mm] | IC50 [3] [µM] | Edema inhibition %, 1 h [4] [%] | Edema thickness ± SEM, 1 h [4] [mm] | Edema inhibition %, 3 h [4] [%] | Edema thickness ± SEM, 3 h [4] [mm] | Edema inhibition %, 6 h [4] | Edema thickness ± SEM, 6 h [4] [mm] | Severity of histopathological lesions of the stomach (in words) [5]
1 | CS(=O)(=O)c1ccc(-c2nc3ccccc3n2CC(=O)N/N=C/c2ccc(Cl)cc2)cc1 [11b, (E)-N′-(4-Chlorobenzylidene)-2-(2-(4-(methylsulfonyl)phenyl)-1H-benzo[d]imidazol-1-yl) acetohydrazide] | 0.1 | 134 | 0.83 | 13.4 | 86 | 0.357 ± 0.012 | 93 | 0.155 ± 0.002 | 95% | 0.094 ± 0.006 | mild pathological lesions
2 | C/C(=N\NC(=O)Cn1c(-c2ccc(S(C)(=O)=O)cc2)nc2cc(Cl)ccc21)c1ccc(Cl)cc1 [12d, (E)-2-(5-Chloro-2-(4-(methylsulfonyl)phenyl)-1H-benzo[d]imidazol-1-yl)-N′-(1-(4-chlorophenyl)ethylidene) acetohydrazide] | 0.1 | 132 | 1 | 13.2 | 89 | 0.286 ± 0.009 | 93 | 0.154 ± 0.008 | 94.7% and 95% | 0.098 ± 0.005 | mild pathological lesions
3 | COc1ccc(/C=N/NC(=O)Cn2c(-c3ccc(S(C)(=O)=O)cc3)nc3cc(C)ccc32)cc1 [11k, (E)-N′-(4-Methoxybenzylidene)-2-(5-methyl-2-(4-(methylsulfonyl)phenyl)-1H-benzo[d]imidazol-1-yl) acetohydrazide] | 0.1 | 123 | 4.5 | 12.3 | 82 | 0.464 ± 0.014 | 92 | 0.189 ± 0.017 | 94% | 0.111 ± 0.009 | mild to moderate lesions
